Source: article PMC7076145 (Journal of Advanced Research, 2020)
Values after ≈ are worked out from the molar mass of the structure shown.

What was measured:
[1] = tested on: cytokine (TNF-α) production in human leukemia cell line (THP-1); experiment: Cytokine; type: cell-based; conditions: THP-1 cells, LPS 50 ng/mL, 240 min; for inhibition of cytokine (TNF-α) production: test concentration not given
Method in brief: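 THP-1 cells grown in RPMI-1640 with 50 µM mercaptoethanol, 1 mM sodium pyruvate, 10% FBS, 5.5 mM glucose, 2 mM L-glutamine and 10 mM HEPES, then plated at 70% confluency. Cells differentiated to macrophage-like cells with PMA 20 ng/mL for 24 h (37 °C, 5% CO2). E. coli LPS B added with test compound for 240 min. Supernatant TNF-α measured by human DuoSet ELISA.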

T-cell proliferation = experiment: T-cells proliferation assay; type: cell-based, human; conditions: for IC50: Homo sapiens, T-cell, 48 h, read-out: IC50 against T-cell proliferation
Method in brief: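 PBMCs came from heparinized healthy human blood. Blood was diluted 1:1 with RPMI-1640, layered on LSM and spun at 400 g for 20 min at 25 °C. The buffy layer was washed at 4 °C and resuspended in RPMI with 5% FBS. Cells were activated with PHA-L, given test compound at several concentrations in triplicate, and incubated 2 days at 37 °C, 5% CO2. Alamar Blue (one-tenth volume) was added for 4 h; absorbance read at 570 and 600 nm.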

[2] = human T-lymphocytes, phytohemagglutinin-L 7.5 μg/mL, 2 days

Compound	inhibition of cytokine (TNF-α) production [1]	activity against T-cell proliferation (in words) (T-cell proliferation; [2])	other results
17β-Hydroxy-1-methyl-3-oxo-5α-androst-1-en [Compound 8]	69.7 ± 1.4%		IC50 against T-cell proliferation (T-cell proliferation; [2]): 21.1 ± 0.04 µg/mL
CC(=O)O[C@H]1CC[C@H]2[C@@H]3CC[C@H]4CC(=O)C=C(C)[C@]4(C)[C@H]3CC[C@]12C [Compound 1, Metenolone acetate, reference compound]	62.5 ± 4.4%	inactive	
CC(=O)OC1CC[C@H]2[C@@H]3C[C@H](O)[C@H]4CC(=O)C=C(C)[C@]4(C)[C@H]3CC[C@]12C (stereo partly drawn) [Compound 2, 6α-Hydroxy-1-methyl-3-oxo-5α-androst-1-en-17-yl acetate]	73.4 ± 0.6%		IC50 (T-cell proliferation): 68.9 ± 0.02 µg/mL
CC(=O)OC1CC[C@H]2[C@@H]3[C@@H](O)C[C@H]4CC(=O)C=C(C)[C@]4(C)[C@H]3CC[C@]12C (stereo partly drawn) [Compound 4, 7β-Hydroxy-1-methyl-3-oxo-5α-androst-1-en-17-yl acetate]	33.5 ± 6.6%	inactive	
CC(=O)OC1C[C@@H](O)[C@H]2[C@@H]3CC[C@H]4CC(=O)C=C(C)[C@]4(C)[C@H]3CC[C@]12C (stereo partly drawn) [Compound 6, 15β-Hydroxy-1-methyl-3-oxo-5α-androst-1-en-17-yl acetate]	37.8 ± 1.1%	inactive	
CC1=CC(=O)C=C2CC[C@@H]3[C@H](CC[C@]4(C)[C@@H](O)CC[C@@H]34)[C@@]12C [Compound 7, 17β-Hydroxy-1-methyl-3-oxoandrosta-1,4-dien]	46.6 ± 5.2%	inactive	
CC1=CC(=O)C[C@H]2CC[C@H]3[C@@H]4CC[C@H](O)[C@@]4(C)CC[C@@H]3[C@@]12C [Compound 9, 17β-Hydroxy-1-methyl-3-oxo-5β-androst-1-en]			activity against cytokine (TNF-α) production (in words) [1]: inactive
CC1=CC(=O)C[C@H]2CC[C@@H]3[C@H](CC[C@]4(C)C(=O)CC[C@@H]34)[C@@]12C [Compound 10, 1-Methyl-5β-androst-1-en-3,17-dione]	73.2 ± 0.3%		
CC1=CC(=O)C=C2CC[C@@H]3[C@H](C[C@@H](O)[C@]4(C)[C@@H](O)CC[C@@H]34)[C@@]12C [Compound 11, 12β,17β-Dihydroxy-1-methyl-3-oxoandrosta-1,4-dien]	60.1 ± 3.3%		
C[C@H]1CC(=O)C[C@@H]2CC[C@H]3[C@@H]4CC[C@H](O)[C@@]4(C)CC[C@@H]3[C@]21C [Compound 13, 17β-Hydroxy-1α-methyl-5α-androstan-3-one]			activity against cytokine (TNF-α) production (in words) [1]: inactive
CC1=CC(=O)C[C@@H]2C[C@H](O)[C@H]3[C@@H]4[C@H](O)C[C@H](O)[C@@]4(C)CC[C@@H]3[C@@]12C [Compound 14, 7β,15β,17β-trihydroxy-1-methyl-3-oxo-5α-androst-1-en]	52.9 ± 2.4%		
C[C@]12C=CC(=O)C=C1CC[C@@H]1[C@@H]2[C@@H](O)C[C@@]2(C)[C@H]1CC[C@]2(O)C(=O)CO [prednisolone, reference compound]			IC50 (T-cell proliferation): 3.51 ± 0.03 µg/mL (≈ 9.74 µM)
